Consider 25 molecules from ChEMBL document CHEMBL4622835, “A novel potent metal-binding NDM-1 inhibitor was identified by fragment virtual, SPR and NMR screening” (Bioorg Med Chem, 2020).

Each structure is given as a SMILES string.

The subject of one experiment is Klebsiella pneumoniae. Kind of experiment: Synergistic antibacterial activity against Klebsiella pneumoniae ATCC BAA-2470 cells expressing NDM-1 incubated for 20 to 24 hrs presence of meropenem by broth dilution method (Rvb >64 ug/ml). The experiment is classed as functional. The method, boiled down: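 Broth microdilution in Mueller-Hinton broth, final inoculum about 5 × 10^5 CFU/mL. Test compound fixed at 100 µg/mL final (from 20 mg/mL DMSO stock). Meropenem in two-fold dilutions, 64 to 0.0625 µg/mL final. Plates held 20–24 h at 37 °C. MIC is the lowest meropenem concentration with no visible growth.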

The nature of experiment [1]: Binding affinity to recombinant bacteria NDM-1 (I31 to K268 residues)expressed in Escherichia coli BL21 (DE3) cells by SPR assay. The method, boiled down:
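Tag-free NDM-1 at 50 µg/ml in pH 5.0 sodium acetate, amine-coupled to a CM7 chip (>8,000 RU). Biacore T200, 25 °C, 30 µL/min. Running buffer 10 mM Hepes pH 7.5, 150 mM NaCl, 100 µM ZnCl2, 2% DMSO (EDTA-2Na run without DMSO). Eight two-fold dilutions per compound. KD from a steady-state 1:1 fit, at least three runs.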
For orientation: In SPR one partner is held on a chip, and binding of the other changes the refractive index at the surface.

Experiment [2] in a line: Inhibition of recombinant bacteria NDM-1 (I31 to K268 residues) expressed in Escherichia coli BL21 (DE3) cells incubated for 20 mins using meropenem as substrate. In outline: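 NDM-1 (12 nM) preincubated with inhibitor for 20 min at room temperature, then meropenem (100 µM) added. Final buffer 50 mM hepes pH 7.24 with 2% DMSO. Absorbance read at 300 nm at 30 °C. Duplicate wells, three repeats. IC50 taken from percent loss of activity against inhibitor concentration; L-captopril as positive control.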

Experiment [3] in a line: Inhibition of bacteria NMD-1.
A short description of experiment [4]: Binding affinity to recombinant bacteria 15N labeled His-6-tagged NDM-1 (36 to 270 residues) expressed in Escherichia coli BL21 (DE3) cells by NMR analysis. The method, boiled down:
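15N-labelled NDM-1 (0.11 mM or 0.165 mM) in 50 mM HEPES, 200 mM NaCl, pH 7.5, titrated with inhibitor from DMSO stock (20 mM or 50 mM). 1H-15N HSQC spectra recorded at 800 MHz, 298 K and 293 K. NDM-1:inhibitor mole ratios ran 1:0 to 1:15. Both di-Zn and apo (EDTA-stripped) forms were used; after the apo titrations, 2 equiv Zn2+ added.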

What is called MIC is the smallest concentration in the dilution series that meets the test's criterion for growth inhibition. One may read the Kd as the concentration at which binding is half-saturated. Usually IC50 stands for the concentration that gives 50% inhibition. With `CCC/C(=N\Nc1cccc2cccnc12)C(=O)O.Cl`, in the experiment with Klebsiella pneumoniae, the MIC was over 64 µg/mL. Moreover, the Kd in experiment [1] was 221 µM. In experiment [2], the IC50 was 82.3 µM.

Take `CCC/C(=N\Nc1ccccc1)C(=O)O`: the minimal inhibitory concentration (MIC) in the experiment on Klebsiella pneumoniae was over 64 µg/mL. In experiment [1], the Kd turned out to be 188 µM.

Turning to `O=c1c2ccccc2[se]n1-c1ccccc1` [EBSELEN], it took 380 nM to reach half-maximal inhibition in experiment [3] (IC50).

As to `C/C(=N\Nc1cccc2cccnc12)C(=O)O.Cl`, the Kd was 620 µM in experiment [4] and 219 to 290 µM in experiment [1]. In addition, in the experiment with Klebsiella pneumoniae, the minimal inhibitory concentration (MIC) was over 64 µg/mL. In experiment [2], the IC50 was determined as 124 µM.

Regarding `CC/C(=N\Nc1cccc2cccnc12)C(=O)O.Cl`, the MIC in the experiment with Klebsiella pneumoniae was 64 µg/mL. Further, the Kd in experiment [1] was found to be 275 µM. Moreover, the 50% inhibitory concentration (IC50) in experiment [2] is 68.2 µM.

For `O=C([O-])CN(CCN(CC(=O)[O-])CC(=O)O)CC(=O)O.[Na+].[Na+]` [EDETATE DISODIUM ANHYDROUS], the dissociation constant (Kd) in experiment [1] was over 1000 µM. Moreover, the IC50 in experiment [2] turned out to be 17.2 µM.

In the case of `CC(C)(C)/C(=N\Nc1cccc2cccnc12)C(=O)O.Cl`, in the experiment on Klebsiella pneumoniae, the MIC came to 64 µg/mL. In experiment [1], the dissociation constant Kd was 435 µM. In experiment [2], the IC50 was over 500 µM.

Consider `CC/C(=N\Nc1cccc2ccccc12)C(=O)O`, for which the MIC in the experiment with Klebsiella pneumoniae is over 64 µg/mL. Moreover, the Kd in experiment [1] was 449 µM. In addition, the 50% inhibitory concentration (IC50) in experiment [2] was determined as 28.1 µM.

For the molecule `NCc1ccc(C(=O)N[C@H]2Cc3cccc(C(=O)O)c3O[B-]2(O)O)cc1`, the 50% inhibitory concentration (IC50) in experiment [3] came out at 29 nM.

In experiment [3], `O=C(O)[C@@H]1CS[C@H]2CS[C@H](CS)N21` came in with an IC50 of 23000 nM.

Consider `CC(C)(C)/C(=N\Nc1cccc2ccccc12)C(=O)O`, for which, in the experiment on Klebsiella pneumoniae, the MIC was over 64 µg/mL. The equilibrium dissociation constant (Kd) in experiment [1] was 307 µM. Also, in experiment [2], the IC50 was determined as 94.6 µM.

Take `O=C(O)CNC(=O)C(CS)Cc1ccccc1` (configuration not stated) [THIORPHAN]: in experiment [3], the IC50 worked out at 1800 nM.

Take `N[C@@H](CN[C@@H](CN[C@@H](CC(=O)O)C(=O)O)C(=O)O)C(=O)O`: inhibition in experiment [3] was half-maximal at 7000 nM (IC50).

Turning to `CCC/C(=N\Nc1cccc2ccccc12)C(=O)O`, the minimal inhibitory concentration (MIC) in the experiment on Klebsiella pneumoniae is 32 µg/mL. Also, the Kd in experiment [1] was over 1000 µM. In addition, the concentration for half-maximal inhibition (IC50) in experiment [2] is over 500 µM.

As for `CC(C)(C)/C(=N\Nc1ccccc1)C(=O)O`, in the experiment on Klebsiella pneumoniae, the minimal inhibitory concentration (MIC) is over 64 µg/mL. For the same molecule, the Kd in experiment [1] is 438 µM.

Take `C/C(=N\Nc1ccccc1)C(=O)O`: the MIC in the experiment with Klebsiella pneumoniae is over 64 µg/mL. Also, in experiment [1], the dissociation constant Kd was 168 µM.

In the case of `CCC/C(=N\Nc1cccnc1)C(=O)O.Cl`, in the experiment on Klebsiella pneumoniae, the minimal inhibitory concentration (MIC) is over 64 µg/mL. The Kd in experiment [1] is 703 µM.

With `CC(C)(C)/C(=N\Nc1cccnc1)C(=O)O.Cl`, the MIC in the experiment on Klebsiella pneumoniae is over 64 µg/mL. For the same molecule, the equilibrium dissociation constant (Kd) in experiment [1] is over 1000 µM.

As for `C[C@H](CS)C(=O)N1CCC[C@H]1C(=O)O` [CAPTOPRIL], the dissociation constant Kd in experiment [1] is 12 to 14.1 µM. In experiment [2], the IC50 turned out to be 390 µM.

In the case of `C/C(=N\Nc1cccnc1)C(=O)O.Cl`, the MIC in the experiment on Klebsiella pneumoniae was over 64 µg/mL. Also, in experiment [1], the Kd was over 1000 µM.

In the case of `C/C(=N\Nc1cccc2ccccc12)C(=O)O`, the MIC in the experiment on Klebsiella pneumoniae is over 64 µg/mL. For the same molecule, the Kd in experiment [1] is 255 µM. Moreover, the IC50 in experiment [2] came out at 389 µM.

With `NCCN[C@H]1CC[C@H](CC(=O)N[C@H]2Cc3cccc(C(=O)O)c3OB2O)CC1`, in experiment [3], the IC50 was found to be 10 nM.

As for `CC/C(=N\Nc1ccccc1)C(=O)O`, the MIC in the experiment with Klebsiella pneumoniae is over 64 µg/mL. In experiment [1], the Kd is 191 µM.

As for `CC/C(=N\Nc1cccnc1)C(=O)O.Cl`, the MIC in the experiment with Klebsiella pneumoniae was over 64 µg/mL. Also, the Kd in experiment [1] is over 1000 µM.

In the case of `C[C@@H](O)[C@H]1C(=O)N2C(C(=O)O)=C(S[C@@H]3CN[C@H](C(=O)N(C)C)C3)[C@H](C)[C@H]12` [MEROPENEM], the Kd in experiment [1] is 75 µM.
